In ChEMBL document CHEMBL4431328, “Development of a Single-Chain Peptide Agonist of the Relaxin-3 Receptor Using Hydrocarbon Stapling” (J Med Chem, 2016):
Active and inactive are the calls of the source. The calls are words filed in the database; no cut-off is given here. Where a SMILES comes first, the peptide text is derived from it. Bridges are numbered along the chain shown (N, C = ends). [ ]: non-standard residue; d: D form. S5 = C=CCCC[C@](C)(N)C(=O)O

Key:
[1] = target: T1, Relaxin-3 receptor 1 (Homo sapiens, UniProt Q9NSD7); experiment: Agonist activity at human RXFP3 receptor expressed in CHOK1 cells cotransfected with beta-galactosidase assessed as inhibition of forskolin-stimulated cAMP by beta-galactosidase reporter gene assay; assay type: functional, cell-based
T1 sequence (Q9NSD7 whole entry): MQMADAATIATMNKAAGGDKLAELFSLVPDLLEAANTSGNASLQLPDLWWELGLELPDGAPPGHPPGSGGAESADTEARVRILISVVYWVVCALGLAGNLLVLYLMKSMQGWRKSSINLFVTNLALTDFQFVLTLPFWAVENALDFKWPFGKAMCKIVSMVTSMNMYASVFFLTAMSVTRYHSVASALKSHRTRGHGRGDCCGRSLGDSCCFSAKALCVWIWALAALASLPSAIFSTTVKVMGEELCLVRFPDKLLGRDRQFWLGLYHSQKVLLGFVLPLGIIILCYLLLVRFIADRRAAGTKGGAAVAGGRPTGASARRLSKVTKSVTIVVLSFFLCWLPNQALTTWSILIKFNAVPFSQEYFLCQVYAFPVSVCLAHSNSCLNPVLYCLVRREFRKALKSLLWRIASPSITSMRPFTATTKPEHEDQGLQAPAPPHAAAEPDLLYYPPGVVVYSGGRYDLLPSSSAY

[2] = target: T2, Relaxin-3 receptor 2 (Homo sapiens, UniProt Q8TDU9); experiment: Displacement of Eu-INSL5 from human RXFP4 receptor expressed in CHOK1 cells by time-resolved fluorescent whole cell binding assay; assay type: cell-based
T2 sequence (Q8TDU9 whole entry): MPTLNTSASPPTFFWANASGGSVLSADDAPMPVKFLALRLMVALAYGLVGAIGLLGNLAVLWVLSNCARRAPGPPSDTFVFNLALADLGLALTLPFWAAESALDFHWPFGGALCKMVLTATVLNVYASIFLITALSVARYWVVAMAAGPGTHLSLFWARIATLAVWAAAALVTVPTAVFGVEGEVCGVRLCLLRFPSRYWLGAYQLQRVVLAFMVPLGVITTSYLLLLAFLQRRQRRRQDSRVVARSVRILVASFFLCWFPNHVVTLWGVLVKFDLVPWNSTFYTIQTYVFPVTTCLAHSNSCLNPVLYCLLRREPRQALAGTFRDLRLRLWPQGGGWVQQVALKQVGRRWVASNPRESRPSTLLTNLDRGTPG

[3] = target: T2, Relaxin-3 receptor 2; experiment: Agonist activity at human RXFP4 receptor expressed in CHOK1 cells cotransfected with beta-galactosidase assessed as inhibition of forskolin-stimulated cAMP by beta-galactosidase reporter gene assay; assay type: functional, cell-based
[4] = target: T3, Relaxin receptor 1 (Homo sapiens, UniProt Q9HBX9); experiment: (§1) Agonist activity at RXFP1 receptor (unknown origin) expressed in HEK-293T cells cotransfected with beta-galactosidase assessed as cAMP activation by beta-galactosidase reporter gene assay; assay type: functional, cell-based
T3 sequence (Q9HBX9 whole entry): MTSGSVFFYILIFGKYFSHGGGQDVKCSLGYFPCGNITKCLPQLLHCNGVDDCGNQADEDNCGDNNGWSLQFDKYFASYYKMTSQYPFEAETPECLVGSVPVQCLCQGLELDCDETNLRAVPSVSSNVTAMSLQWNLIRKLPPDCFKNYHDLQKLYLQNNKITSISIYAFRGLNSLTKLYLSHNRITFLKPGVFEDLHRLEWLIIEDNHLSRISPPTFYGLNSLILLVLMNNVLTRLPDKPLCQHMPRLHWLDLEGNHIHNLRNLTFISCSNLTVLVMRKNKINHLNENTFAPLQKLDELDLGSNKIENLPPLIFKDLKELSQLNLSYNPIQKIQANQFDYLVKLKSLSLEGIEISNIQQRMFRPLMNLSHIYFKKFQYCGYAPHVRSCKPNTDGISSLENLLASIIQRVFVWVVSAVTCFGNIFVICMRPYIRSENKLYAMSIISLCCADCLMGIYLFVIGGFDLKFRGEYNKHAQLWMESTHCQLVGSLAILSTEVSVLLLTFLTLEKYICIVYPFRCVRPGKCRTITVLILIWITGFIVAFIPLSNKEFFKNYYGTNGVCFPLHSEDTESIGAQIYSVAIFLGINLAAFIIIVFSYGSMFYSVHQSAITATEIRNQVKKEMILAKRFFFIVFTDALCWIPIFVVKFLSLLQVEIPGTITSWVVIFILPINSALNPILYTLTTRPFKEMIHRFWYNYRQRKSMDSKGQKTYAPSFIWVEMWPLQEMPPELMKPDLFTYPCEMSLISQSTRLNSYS
How it was run: (§2)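 Tested for RXFP1 activation at concentrations up to 10 µM, alongside the […] as a reference.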

[5] = target: T4, Relaxin receptor 1 (Homo sapiens) (UniProt Q9HBX9); experiment: Agonist activity at RXFP1 receptor (unknown origin) expressed in HEK-293T cells cotransfected with beta-galactosidase assessed as cAMP activation at 10 uM by beta-galactosidase reporter gene assay; assay type: functional, cell-based; how it was run: as §2
T4 sequence (whole entry): T3 sequence (Q9HBX9 whole entry)

[6] = target: T1, Relaxin-3 receptor 1; experiment: Displacement of Eu-H3/15 from human RXFP3 receptor expressed in CHOK1 cells by time-resolved fluorescent whole cell binding assay; assay type: cell-based
[7] = tested on: Rattus norvegicus; experiment: Induction of food intake in satiated Sprague-Dawley rat at 1 nmol, icv during early light phase measured after 1 hr post dose; assay type: functional, organism-based
[8] = tested on: Rattus norvegicus; experiment: Induction of water intake in satiated Sprague-Dawley rat at 1 nmol, icv during early light phase measured after 1 hr post dose; assay type: functional, organism-based
[9] = target: T4, Relaxin receptor 1 (Homo sapiens); experiment: as §1; assay type: functional, cell-based; how it was run: as §2
[10] = target: T1, Relaxin-3 receptor 1; experiment: Agonist activity at human RXFP3 receptor expressed in CHOK1 cells assessed as ERK1/2 phosphorylation incubated for 5 mins by alphascreen surefire assay; assay type: cell-based
[11] = Toxicity in satiated Sprague-Dawley rat assessed as behavioral changes at 1 nmol, icv during early light phase measured after 1 hr post dose under home cage condition; details: in vivo, icv_or_intrathecal

EC50 [1] [nM]	Ki [2] [nM]	EC50 [3] [nM]	EC50 [4] [nM]	Activity [5]	Ki [6] [nM]	pEC50 [9]	EC50 [10] [nM]	SMILES	Activity [7]	Activity [8]	Activity [11]
8710	> 10000	2690	> 10000	inactive	–	–	–	CC[C@H](C)[C@H](NC(=O)[C@H](Cc1ccccc1)NC(=O)[C@H](CCC(=O)O)NC(=O)[C@H](CCCNC(=N)N)NC(=O)CNC(=O)[C@H](CO)NC(C)=O)C(=O)N[C@@H](CCCNC(=N)N)C(=O)N[C@@H](C)C(=O)N[C@H](C(=O)N[C@H](C(=O)N[C@@H](Cc1ccccc1)C(=O)N[C@H](C(=O)N[C@@H](CO)C(=O)NCC(=O)NCC(=O)N[C@@H](CO)C(=O)N[C@@H](CCCNC(=N)N)C(=O)N[C@@H](Cc1c[nH]c2ccccc12)C(=O)O)[C@@H](C)O)[C@@H](C)CC)C(C)C (Ac-SGREFIRAVIFTSGGSRW-OH)	–	–	–
4570	> 10000	5890	> 10000	inactive	–	–	–	CC[C@H](C)[C@H](NC(=O)[C@H](Cc1ccccc1)NC(=O)[C@H](CCC(=O)O)NC(=O)[C@H](CCCNC(=N)N)NC(=O)CNC(=O)[C@H](CO)NC(C)=O)C(=O)N[C@@H](CCCNC(=N)N)C(=O)N[C@@H](CCCCN)C(=O)N[C@H](C(=O)N[C@H](C(=O)N[C@@H](Cc1ccccc1)C(=O)N[C@H](C(=O)N[C@@H](CO)C(=O)NCC(=O)NCC(=O)N[C@@H](CO)C(=O)N[C@@H](CCCNC(=N)N)C(=O)N[C@@H](Cc1c[nH]c2ccccc12)C(=O)O)[C@@H](C)O)[C@@H](C)CC)C(C)C (Ac-SGREFIRKVIFTSGGSRW-OH)	–	–	–
5.25	123	120	> 10000	inactive	107	–	–	CC[C@H](C)[C@@H]1NC(=O)[C@H](Cc2ccccc2)NC(=O)[C@@](C)(NC(=O)[C@H](CCCNC(=N)N)NC(=O)CNC(=O)[C@H](CO)NC(=O)[C@H](CC(C)C)NC(=O)[C@H](CCCNC(=N)N)NC(C)=O)CCC/C=C/CCC[C@@](C)(C(=O)N[C@H](C(=O)N[C@H](C(=O)N[C@@H](Cc2ccccc2)C(=O)N[C@H](C(=O)N[C@@H](CO)C(=O)NCC(=O)NCC(=O)N[C@@H](CO)C(=O)N[C@@H](CCCNC(=N)N)C(=O)N[C@@H](Cc2c[nH]c3ccccc23)C(=O)O)[C@@H](C)O)[C@@H](C)CC)C(C)C)NC(=O)[C@H](CCCNC(=N)N)NC1=O (Ac-RLSGR[S5]FIR[S5]VIFTSGGSRW-OH; staple (E) 6-10)	–	–	–
3.31	316	112	–	inactive	275	inactive	0.12	CC[C@H](C)[C@@H]1NC(=O)[C@H](Cc2ccccc2)NC(=O)[C@@](C)(NC(=O)[C@H](CCCNC(=N)N)NC(=O)CNC(=O)[C@H](CO)NC(C)=O)CCC/C=C/CCC[C@@](C)(C(=O)N[C@H](C(=O)N[C@H](C(=O)N[C@@H](Cc2ccccc2)C(=O)N[C@H](C(=O)N[C@@H](CO)C(=O)NCC(=O)NCC(=O)N[C@@H](CO)C(=O)N[C@@H](CCCNC(=N)N)C(=O)N[C@@H](Cc2c[nH]c3ccccc23)C(=O)O)[C@@H](C)O)[C@@H](C)CC)C(C)C)NC(=O)[C@H](CCCNC(=N)N)NC1=O (Ac-SGR[S5]FIR[S5]VIFTSGGSRW-OH; staple (E) 4-8)	Active	inactive	Non-Toxic
